Here are results for six compounds from ChEMBL document CHEMBL1122742, “Cardiotonic agents. 1. 4,5-Dihydro-6-[4-(1H-imidazol-1-yl)phenyl]-3 (2H)-pyridazinones: novel positive inotropic agents for the treatment of congestive heart failure” (J Med Chem, 1984).

What is called ED50 is the dose that gives a 50% effect, or the effect in half of the subjects. Read a low ED50 as an effect at a small dose. Usually inhibition stands for the relative decrease from the control value, in per cent.

Experiment [1] concerns Canis familiaris. Description: Positive inotropic activity in anesthetized dogs. Conditions: Canis lupus familiaris. The class given is functional. The essentials: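 Anesthetized dogs received increasing intravenous half-log doses across 0.001–1.0 mg/kg. dP/dtmax was recorded while heart rate and aortic pressure were monitored. ED50 was taken from the linear part of each animal's dose–response curve by least squares, then averaged as mean and SEM.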

Experiment [2] deals with Canis familiaris. Description: Positive inotropic effect (reduced mean aortic blood pressure) in anesthetized dogs at 0.001-1.0 mg/kg intravenous administration, range 0.7-22.4. In kind it is functional, Canis lupus familiaris, Artery. The essentials:
(§1)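 Anesthetized dogs were given increasing intravenous half-log doses within 0.001–1.0 mg/kg. Heart rate, aortic blood pressure and dP/dtmax were recorded simultaneously. Changes are expressed as percent of control, with mean ± error at each dose.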

The subject of experiment [3] is Canis familiaris. The experiment can be described thus: Positive inotropic effect (increased myocardial contractility) in chronically instrumented conscious dogs at 1.0 mg/kg oral administration for 6 hours. The class given is functional, Canis lupus familiaris.
The test system of experiment [4] is Canis familiaris. The experiment can be described thus: Positive inotropic effect (increase in heart rate) in anesthetized dogs at 0.001-1.0 mg/kg intravenous administration, range is 1.2-33.8. In kind it is functional, Canis lupus familiaris. The essentials: as §1
The subject of experiment [5] is Canis familiaris. The experiment can be described thus: Positive inotropic effect (increase in heart rate) in chronically instrumented conscious dogs at 1.0 mg/kg oral administration for 6 hours. In kind it is functional, Canis lupus familiaris.
The species entered for the next experiment is Bos taurus. Description: Percent inhibition of crude bovine cardiac phosphodiesterase at 190 uM.
Experiment [6] relates to Canis familiaris. The experiment can be described thus: Positive inotropic effect (increased myocardial contractility) in anesthetized dogs at 0.01-1.0 mg/kg intravenous administration, range 10.2-146.7.
In experiment [7] the test system is Canis familiaris. Description: Positive inotropic effect (reduced mean aortic blood pressure) in anesthetized dogs at 0.001-1.0 mg/kg intravenous administration. The class given is functional, Canis lupus familiaris, Artery. The essentials:
as §1

In experiment [8] the test system is Canis familiaris. The experiment can be described thus: Positive inotropic effect (increase in heart rate) in anesthetized dogs at 0.001-1.0 mg/kg intravenous administration, range is 2.5-43.8. In kind it is functional, Canis lupus familiaris. The essentials:
as §1

Experiment [9] has as its system Canis familiaris. Description: Positive inotropic effect (increase in heart rate) in chronically instrumented conscious dogs at 0.1 mg/kg oral administration for 6 hours.
Experiment [10] deals with Canis familiaris. The experiment can be described thus: Positive inotropic effect (increased myocardial contractility) in anesthetized dogs at 0.001-0.10 mg/kg intravenous administration, range 10.5-148.5.
The test system of experiment [11] is Canis familiaris. The experiment can be described thus: Positive inotropic effect (increased myocardial contractility) in chronically instrumented conscious dogs at 0.1 mg/kg oral administration for 6 hours.

Values joined by “and” are separate entries in the source; they are usually repeats but may differ in a detail not shown here. Identical values can stand only once.

Compound `COc1cc([S+](C)[O-])ccc1-c1nc2cccnc2[nH]1` (configuration not stated) [SULMAZOLE] came in with an ED50 in the experiment on Canis familiaris [1] of 0.435 mg/kg.

In the case of `CSc1ccc(C(=O)c2[nH]c(=O)[nH]c2C)cc1` [ENOXIMONE], the ED50 with Canis familiaris [1] was 0.283 mg/kg.

In the case of `Nc1cc(-c2ccncc2)c[nH]c1=O` [INAMRINONE], it took a dose of 0.389 mg/kg to reach the 50% effect level in the experiment on Canis familiaris [1] (ED50).

As for `O=C1CCC(c2ccc(-n3ccnc3)cc2)=NN1` [IMAZODAN], in the experiment with Canis familiaris [2], the Blood pressure was found to be 0.7. Moreover, the results for the dP/dt max in the experiment with Canis familiaris [3] and in the experiment with Canis familiaris [6] were 42.6 and 10.2, respectively. In addition, the results for the Heart rate with Canis familiaris [4] and in the experiment on Canis familiaris [5] were 0 and 48.1, respectively. Besides, the 50% effect level in the experiment on Canis familiaris [1] (ED50) was put at a dose of 0.045 mg/kg. In the experiment filed under Bos taurus, this compound showed an inhibition of 50%.

On to `CC1CC(O)=NN=C1c1ccc(-n2ccnc2)cc1` (configuration not stated) [CI-930], for which the Blood pressure with Canis familiaris [7] is 19 and 7.4. In addition, the Heart rate in the experiment with Canis familiaris [8] is reported as 2.5; in the experiment on Canis familiaris [9], 41.6. In addition, the ED50 in the experiment with Canis familiaris [1] worked out at 0.013 mg/kg. Further, the dP/dt max in the experiment on Canis familiaris [10] is reported as 10.5; with Canis familiaris [11] it was 50.2.

`Cc1[nH]c(=O)c(C#N)cc1-c1ccncc1` [MILRINONE] displayed an ED50 in the experiment on Canis familiaris [1] of 0.037 mg/kg.
